ChEMBL document CHEMBL4340559, “Design and synthesis of functionalized coumarins as potential anti-austerity agents that eliminates cancer cells' tolerance to nutrition starvation” (Bioorg Med Chem Lett, 2019)
Activity calls are given as the source filed them. The calls are words filed in the database; no cut-off is given here.

Columns and labels:
PANC-1 [1] = assay: Antiausteritic activity against human PANC1 cells in nutrient-deprived medium measured after 24 hrs by WST8 assay; type: functional
PANC-1 [2] = assay: Cytotoxic activity against human PANC1 cells in nutrient-rich medium measured after 24 hrs by WST8 assay; type: cell-based; details: panc-1, 24 h
PANC-1 [3] = assay: Antiausteritic activity against human PANC1 cells in nutrient deprived medium assessed as appearance of rounded cells at 1.25 uM after 24 hrs by ethidium bromide/acridine orange staining based phase contrast microscopic method; type: functional, cell-based
Procedure, shortened: (§1)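 PANC-1 cells exposed 24 h in nutrient-deprived medium (NDM) alongside untreated control, then stained with ethidium bromide/acridine orange. AO enters all cells and fluoresces green. EB enters only dead or dying cells and fluoresces red. Cells were scored by fluorescence colour and morphology.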

PANC-1 [4] = assay: Antiausteritic activity against human PANC1 cells in nutrient deprived medium assessed as plasma blebbing at 1.25 uM after 24 hrs by ethidium bromide/acridine orange staining based phase contrast microscopic method; type: functional, cell-based; procedure, shortened: as §1
PANC-1 [5] = assay: Antiausteritic activity against human PANC1 cells in nutrient deprived medium assessed as rupture of cell membrane at 1.25 uM after 24 hrs by ethidium bromide/acridine orange staining based phase contrast microscopic method; type: functional; procedure, shortened: as §1
PANC-1 [6] = assay: Inhibition of colony formation in human PANC1 cells at 12.5 uM in the nutrient rich DMEM media treated for 24 hrs followed by compound washout and subsequent incubation for 10 days by crystal violet staining based assay relative to untreated control; type: functional
Procedure, shortened: (§2)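 PANC-1 cells were exposed 24 h to 12.5, 25 or 50 μM in nutrient-rich DMEM. Medium was then replaced with fresh DMEM and cells grown 10 d to form colonies. Read-out was the average area occupied by colonies relative to untreated control wells. Three replications; significance set at p < 0.05 versus control.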

PANC-1 [7] = assay: Inhibition of colony formation in human PANC1 cells at 25 uM in the nutrient rich DMEM media treated for 24 hrs followed by compound washout and subsequent incubation for 10 days by crystal violet staining based assay relative to untreated control; type: functional; procedure, shortened: as §2
PANC-1 [8] = assay: Inhibition of colony formation in human PANC1 cells at 50 uM in the nutrient rich DMEM media treated for 24 hrs followed by compound washout and subsequent incubation for 10 days by crystal violet staining based assay relative to untreated control; type: functional; procedure, shortened: as §2
PANC-1 [9] = assay: Inhibition of colony formation in human PANC1 cells at 12.5 to 50 uM in the nutrient rich DMEM media treated for 24 hrs followed by compound washout and subsequent incubation for 10 days by crystal violet staining based assay; type: functional, cell-based; procedure, shortened: as §2
PANC-1 [10] = assay: Antiausteritic activity against human PANC1 cells in nutrient deprived medium assessed as inhibition of cell mobility at 5 uM measured within 4 hrs by automated time-lapse microscopic method; type: functional, cell-based
Procedure, shortened: (§3)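 PANC-1 cells in NDM were held in a stage-top incubator with 5 μM compound, with untreated NDM control run alongside. Images were captured every 10 min for 24 h. Mobility, shrinkage and death were followed over time.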

PANC-1 [11] = assay: Antiausteritic activity against human PANC1 cells in nutrient deprived medium assessed as cell shrinkage at 5 uM measured at 7 hrs by automated time-lapse microscopic method; type: functional, cell-based; procedure, shortened: as §3
PANC-1 [12] = assay: Antiausteritic activity against human PANC1 cells in nutrient deprived medium assessed as cell death at 5 uM measured at 13 to 20 hrs by automated time-lapse microscopic method; type: functional, cell-based; procedure, shortened: as §3
PANC-1 [13] = assay: Antiausteritic activity against human PANC1 cells in nutrient deprived medium assessed as leakage of cellular contents into culture media at 1.25 uM after 24 hrs by ethidium bromide/acridine orange staining based phase contrast microscopic method; type: functional, cell-based; procedure, shortened: as §1

`O=C(NCCc1ccccc1)c1cc2ccc(O)cc2oc1=O` was tested, and the PC50 (PANC-1 [1]) was greater than 100 µM and the Activity (PANC-1 [2]) was “Non-Toxic”.

With `O=C(NCCCc1ccccc1)c1cc2cc(O)ccc2oc1=O` the PC50 (PANC-1 [1]) was greater than 100 µM and the Activity (PANC-1 [2]) was “Non-Toxic”.

`O=C(NCCCCc1ccccc1)c1cc2ccc(O)cc2oc1=O` was tested, and the PC50 (PANC-1 [1]) was 4.7 µM and the Activity (PANC-1 [2]) was “Non-Toxic”.

In the case of `O=C(NCCCc1ccc(Cl)cc1Cl)c1cc2ccc(O)cc2oc1=O`, the PC50 (PANC-1 [1]) is reported as 3.45 µM and the Activity (PANC-1 [2]) is reported as “Non-Toxic”.

With `O=C(NCCCc1ccccc1)c1cc2ccc(O)cc2oc1=O` the PC50 (PANC-1 [1]) was 0.44 µM, the Activity (PANC-1 [3]) was “Active” and the Activity (PANC-1 [4]) was “Active”. The Activity (PANC-1 [5]) was “Active”, the inhibition at 12.5 µM (PANC-1 [6]) was 8% and the inhibition at 25 µM (PANC-1 [7]) was 11%. For the same compound, the inhibition at 50 µM (PANC-1 [8]) was 19%, the inhibition (PANC-1 [9]) was “Dose-dependent effect” and the Activity (PANC-1 [10]) was “Active”. The Activity (PANC-1 [2]) was “Non-Toxic”, the Activity (PANC-1 [11]) was “Active” and the Activity (PANC-1 [12]) was “Active”. The Activity (PANC-1 [13]) was “Active”.

For `O=C(NCCCc1ccccc1)c1cc2c(O)cccc2oc1=O`, the PC50 (PANC-1 [1]) was greater than 100 µM and the Activity (PANC-1 [2]) was “Non-Toxic”.

With `O=C(NCCCc1cccc(Cl)c1)c1cc2ccc(O)cc2oc1=O` the PC50 (PANC-1 [1]) was 3.92 µM and the Activity (PANC-1 [2]) was “Non-Toxic”.

In the case of `O=C(NCc1ccccc1)c1cc2ccc(O)cc2oc1=O`, the PC50 (PANC-1 [1]) is reported as greater than 100 µM and the Activity (PANC-1 [2]) is reported as “Non-Toxic”.

With `O=C(NCCCc1ccccc1Cl)c1cc2ccc(O)cc2oc1=O` the PC50 (PANC-1 [1]) was 12.6 µM and the Activity (PANC-1 [2]) was “Non-Toxic”.

In the case of `O=C(NCCCC1CCCCC1)c1cc2ccc(O)cc2oc1=O`, the PC50 (PANC-1 [1]) is reported as 2.19 µM and the Activity (PANC-1 [2]) is reported as “Non-Toxic”.

`O=C(NCCCc1ccccc1)c1cc2ccccc2oc1=O` was tested, and the PC50 (PANC-1 [1]) was greater than 100 µM and the Activity (PANC-1 [2]) was “Non-Toxic”.

In the case of `O=C(NCCCc1ccccc1)c1cc2cccc(O)c2oc1=O`, the PC50 (PANC-1 [1]) is reported as 3.28 µM and the Activity (PANC-1 [2]) is reported as “Non-Toxic”.

`O=C(NCCCc1ccc(Cl)cc1)c1cc2ccc(O)cc2oc1=O` was tested, and the PC50 (PANC-1 [1]) was 0.51 µM and the Activity (PANC-1 [2]) was “Non-Toxic”.

In the case of `O=C(NCCCc1cccc(Cl)c1Cl)c1cc2ccc(O)cc2oc1=O`, the PC50 (PANC-1 [1]) is reported as 7.48 µM and the Activity (PANC-1 [2]) is reported as “Non-Toxic”.
